Data reported in PubChem BioAssay.
The source made the active and inactive calls.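 Rule for the calls, unless noted: active = GFP response above 150% of the DMSO level; inconclusive = fewer than 70 events counted for a yeast strain; inactive = the rest.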

Legend:
[1] = hit retest on RPL19A-GFP reporter strain – cell-based, S. cerevisiae, flow cytometry, cherry picks, mother/daughter gates, confirmation (AID 2270;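 active = GFP response below 50% of the DMSO control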); conditions: 3 h, at 10 µM, stronger effect = lower value, 100 = same GFP as DMSO wells
[2] = yeast TOR pathway reporter LAP4-GFP change – cell-based, cherry picks, flow cytometry, mother/daughter gates, confirmation (AID 2271;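 active = GFP response above 150% of the DMSO control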;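 note: ratio of sample to DMSO plate mean so 100% equals DMSO level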); conditions: S. cerevisiae LAP4-GFP strain, 3 h, at 10 µM, stronger effect = higher value, 100 means same as DMSO control
In short: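 System: Alexa 633-stained baker's yeast GFP-fusion strain; quantity: 0.2 OD600 cells; timing: compound exposure 3 h at 30 °C, end-over-end rotation; detection: HT flow cytometry, GFP fluorescence channel; measure: per-gate (all, mother, daughter) GFP response vs DMSO; control set: DMSO-only negative wells, rapamycin 400 ng/mL positive wells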

[3] = TOR pathway reporter MEP2-GFP, retest of hits – S. cerevisiae, flow cytometry GFP, cherry picks, confirmation (AID 2272;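 active = GFP response above 150% of the DMSO control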;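 note: ratio of well signal to plate DMSO mean so 100% equals DMSO level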); conditions: S. cerevisiae MEP2-GFP strain, 3 h, at 10 µM, stronger effect = higher value
[4] = yeast AGP1-GFP fluorescence change, single-dose – cell-based, flow cytometry, S. cerevisiae, cherry picks, confirmation (AID 2273);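 note: median GFP channel fluorescence over the whole cell population gate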; conditions: S. cerevisiae AGP1-GFP strain, 3 h, at 10 µM
[5] = TOR pathway CIT2 reporter hit retest – S. cerevisiae, GFP fusion, cherry picks, mother/daughter gates, confirmation (AID 2274); conditions: S. cerevisiae CIT2-GFP strain, flow cytometry, 3 h, at 10 µM, stronger effect = higher value
[6] = measured here: daughter cell gate
[7] = measured here: mother cell gate
[8] = measured here: daughter cell gate response
[9] = measured here: mother cell gate response

| Compound | GFP response vs DMSO [1] | GFP response vs DMSO [1, 6] [%] | GFP response vs DMSO [1, 7] [%] | GFP response relative to DMSO [2] | GFP response relative to DMSO [2, 8] [%] | GFP response relative to DMSO [2, 9] [%] | GFP response vs DMSO [3] | GFP response, % of DMSO [4] | GFP response, % of DMSO [5] | GFP response, % of DMSO [5, 6] [%] | GFP response, % of DMSO [5, 7] [%] |
| --- | --- | --- | --- | --- | --- | --- | --- | --- | --- | --- | --- |
| CCCCOc1ccc(C(=O)N2CCN(c3ccc(N4CCOCC4)nn3)CC2)cc1 | 97.4% (inactive) | 99.1 | 94.9 | 97.9% (inactive) | 97.6 | 97.2 | 98.3% (inactive) | 97.2% (inactive) | 98.3% (inactive) | 101 | 98.5 |
| CC1CCCN(CCCNC(=O)C2CCN(S(=O)(=O)N3CCC4(CC3)OCCO4)CC2)C1 (configuration not stated) | 96.4% (inactive) | 96.1 | 98.5 | 97.9% (inactive) | 97.6 | 96.1 | 96.2% (inactive) | 98.9% (inactive) | 105% (inactive) | 106 | 106 |
| CCC(Sc1nc(=O)cc(N)n1-c1ccccc1)C(=O)Nc1cc(C)on1 (configuration not stated) | 98.2% (inactive) | 98.8 | 95.3 | 105% (inactive) | 105 | 96.5 | 108% (inactive) | 102% (inactive) | 109% (inactive) | 111 | 104 |
| Cc1cc(NCCN2CCOCC2)n2nc(C)c(-c3ccccc3)c2n1 | 98.8% (inactive) | 99.1 | 97.4 | 100% (inactive) | 95 | 99.5 | 102% (inactive) | 95.2% (inactive) | 92.1% (inactive) | 94.6 | 91 |
| CCN(CC)c1ccc2cc(-c3nc4ccccc4[nH]3)c(=O)oc2c1 | 108% (inactive) | 106 | 111 | 107% (inactive) | 99.3 | 113 | 185% (active) | 108% (inactive) | 135% (inactive) | 132 | 136 |
| COc1ccc(C2CC(=O)C(C(c3ccc(O)cc3)C3C(=O)CC(c4ccc(OC)cc4)CC3=O)C(=O)C2)cc1 (configuration not stated) | 100% (inactive) | 101 | 101 | 93.7% (inactive) | 92 | 92 | 96.6% (inactive) | 101% (inactive) | 110% (inactive) | 110 | 109 |
| [O-][n+]1cccc2c(Br)cc(Br)c(O)c21 | 98.2% (inactive) | 99.6 | 95.6 | 258% (active) | 215 | 251 | 178% (active) | 112% (inactive) | 101% (inactive) | 103 | 95.7 |
| O=C(/C=C/c1c(F)cccc1Cl)c1ccc(F)cc1 | 104% (inactive) | 104 | 101 | 118% (inactive) | 120 | 120 | 157% (inactive) | 104% (inactive) | 126% (inactive) | 129 | 120 |
| Cc1cccn2c(=O)c(/C=C(\C#N)C(=O)NC3CCS(=O)(=O)C3)c(N3CCC(C)CC3)nc12 (configuration not stated) | 102% (inactive) | 101 | 102 | 96.2% (inactive) | 97.2 | 95.2 | 102% (inactive) | 101% (inactive) | 107% (inactive) | 99.7 | 109 |
| COc1ccc(N2CCN(C(=O)C3CCCN(S(=O)(=O)c4ccc(C)cc4)C3)CC2)cc1 (configuration not stated) | 95.2% (inactive) | 97.4 | 93.4 | 103% (inactive) | 104 | 104 | 105% (inactive) | 97.3% (inactive) | 103% (inactive) | 97.4 | 105 |
| O=C(OCC(=O)N1CCN(C(=O)c2ccco2)CC1)c1cc(-c2ccc(F)cc2)nc2ccccc12 | 78.9% (inactive) | 74.3 | 74.5 | 133% (inactive) | 107 | 138 | 125% (inactive) | 138% (inactive) | 135% (inactive) | 114 | 136 |
| Cc1noc2ncnc(Sc3ccccc3Cl)c12 | 106% (inactive) | 104 | 105 | 112% (inactive) | 111 | 112 | 109% (inactive) | 101% (inactive) | 116% (inactive) | 113 | 114 |
| COc1ccc(/C=C/C(=O)C2C(=O)C=C(C)OC2=O)cc1O (configuration not stated) | 101% (inactive) | 102 | 101 | 123% (inactive) | 118 | 125 | 112% (inactive) | 101% (inactive) | 101% (inactive) | 104 | 96.8 |
| CCN1C(=O)/C(=C\C(=O)c2cccs2)c2cc(Br)ccc21 | 97.6% (inactive) | 96.7 | 97.2 | 144% (inactive) | 128 | 140 | 104% (inactive) | 94.5% (inactive) | 99.3% (inactive) | 104 | 92.1 |
| COc1ccccc1N1C(=O)c2cccc3c(C(=O)O)ccc(c23)C1=O | 98.8% (inactive) | 99.1 | 98.7 | 101% (inactive) | 101 | 98.3 | 105% (inactive) | 97.4% (inactive) | 99.7% (inactive) | 101 | 98.5 |
| CCOc1ccccc1NC1=C(Cl)C(=O)N(Cc2ccccc2)C1=O | 103% (inactive) | 102 | 104 | 96.2% (inactive) | 97.2 | 97.2 | 104% (inactive) | 98.5% (inactive) | 99.1% (inactive) | 99.7 | 98.7 |
| CCN1/C(=C/c2ccc3cc(C)ccc3[n+]2CC)Sc2ccc3sccc3c21 | 96.7% (inactive) | 74.3 | 92.3 | 316% (active) | 155 | 287 | 244% (active) | 118% (inactive) | 132% (inactive) | 110 | 133 |
| O=[N+]([O-])c1cc(Cl)c2cccnc2c1O | 100% (inactive) | 94.9 | 102 | 174% (active) | 141 | 181 | 118% (inactive) | 100% (inactive) | 99.3% (inactive) | 96.4 | 94.5 |
| Cc1ccc(S(=O)(=O)NCC23C=CC(O2)C2C(=O)N(c4ccccc4)C(=O)C23)cc1 (configuration not stated) | 98.4% (inactive) | 98.9 | 98.7 | 96.7% (inactive) | 97.6 | 97.2 | 102% (inactive) | 99.9% (inactive) | 105% (inactive) | 105 | 104 |
| CCOc1ccc(NC2=C(Cl)C(=O)N(Cc3ccccc3)C2=O)cc1 | 98.2% (inactive) | 98.3 | 100 | 102% (inactive) | 96.5 | 102 | 99.5% (inactive) | 95.8% (inactive) | 96.4% (inactive) | 98.3 | 94.5 |
| CCn1c(=O)c(C(=O)Nc2ccccc2C)c(O)c2ccccc21 | 97.8% (inactive) | 98.1 | 97.9 | 102% (inactive) | 102 | 99.3 | 105% (inactive) | 96% (inactive) | 96.9% (inactive) | 99.1 | 96.1 |
| COc1ccc(N2C(=O)CC(Sc3nccc(C)n3)C2=O)cc1 (configuration not stated) | 97.2% (inactive) | 98 | 96.5 | 98.8% (inactive) | 101 | 98.5 | 104% (inactive) | 107% (inactive) | 99.3% (inactive) | 96.4 | 100 |
| COc1ccc(NC(=O)CCc2nc(-c3ccccc3F)no2)cc1 | 95.6% (inactive) | 95.9 | 93.1 | 106% (inactive) | 101 | 106 | 101% (inactive) | 97.7% (inactive) | 97.2% (inactive) | 95.8 | 94.9 |
| O=C(NC(=S)NNC(=O)[C@H]1C[C@@H]1c1ccccc1)c1cccc(F)c1 | 111% (inactive) | 115 | 110 | 150% (active) | 144 | 147 | 135% (inactive) | 109% (inactive) | 137% (inactive) | 141 | 127 |
| CCOc1ccc2nc(SCC(=O)NCC3CCCO3)c(C#N)cc2c1 (configuration not stated) | 97.8% (inactive) | 95.9 | 99.2 | 99.8% (inactive) | 100 | 101 | 97.8% (inactive) | 96.3% (inactive) | 90% (inactive) | 91.5 | 88 |
| O=C1c2ccsc2SCCN1Cc1cccc(Cl)c1 | 95.4% (inactive) | 92.6 | 95.8 | 108% (inactive) | 104 | 110 | 98.3% (inactive) | 98.7% (inactive) | 99.7% (inactive) | 99.1 | 101 |
| CCOc1ccc2ccccc2c1C(=O)N1CCN(c2ccccc2)CC1 | 97.8% (inactive) | 98.4 | 96.3 | 105% (inactive) | 105 | 105 | 99.3% (inactive) | 98.4% (inactive) | 93.1% (inactive) | 94 | 93.8 |
